Measurements reported in paper PMC7036014 (Molecular cell, 2019).
Positions count from the first letter of the chain named. One block for each molecule: values may come before it.

Key:
[1] = target: T1, recombinant full-length murine PLIN5 (Mus musculus, UniProt Q8BVZ1); assay: Intrinsic tryptophan fluorescence quenching binding assay, PLIN5; details: for binding curve, PLIN5: tryptophan fluorescence
T1 sequence (Q8BVZ1 1-463): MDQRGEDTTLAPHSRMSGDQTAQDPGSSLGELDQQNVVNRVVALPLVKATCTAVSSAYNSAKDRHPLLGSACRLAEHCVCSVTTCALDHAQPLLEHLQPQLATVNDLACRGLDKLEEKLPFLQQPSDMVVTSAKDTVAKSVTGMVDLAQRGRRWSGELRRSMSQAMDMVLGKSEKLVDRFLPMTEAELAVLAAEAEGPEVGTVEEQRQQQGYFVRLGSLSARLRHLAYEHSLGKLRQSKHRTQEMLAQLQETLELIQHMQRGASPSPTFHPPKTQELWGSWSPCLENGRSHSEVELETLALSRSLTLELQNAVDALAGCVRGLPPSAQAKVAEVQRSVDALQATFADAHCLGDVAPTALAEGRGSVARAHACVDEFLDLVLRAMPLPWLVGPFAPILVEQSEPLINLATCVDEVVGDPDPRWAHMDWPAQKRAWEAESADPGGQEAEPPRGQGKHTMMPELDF
Procedure, shortened: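 Protein at 150 nM in 10 mM NaH2PO4, pH 7.5, titrated with ethanolic fatty acid. Excitation 295 nm, emission scanned 300–400 nm. Signal corrected for buffer-plus-ligand background. ΔF (F0−F) plotted against ligand to give a saturation curve. Kd taken from linear regression of the double-reciprocal transform. PLIN5: untagged full-length murine recombinant protein, n=4.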

SIRT1 [2] = target: T2, SIRT1 (Homo sapiens, UniProt Q96EB6); assay: Intrinsic tryptophan fluorescence quenching binding assay, SIRT1; details: for Kd, SIRT1: tryptophan quenching
T2 sequence (Q96EB6 1-747): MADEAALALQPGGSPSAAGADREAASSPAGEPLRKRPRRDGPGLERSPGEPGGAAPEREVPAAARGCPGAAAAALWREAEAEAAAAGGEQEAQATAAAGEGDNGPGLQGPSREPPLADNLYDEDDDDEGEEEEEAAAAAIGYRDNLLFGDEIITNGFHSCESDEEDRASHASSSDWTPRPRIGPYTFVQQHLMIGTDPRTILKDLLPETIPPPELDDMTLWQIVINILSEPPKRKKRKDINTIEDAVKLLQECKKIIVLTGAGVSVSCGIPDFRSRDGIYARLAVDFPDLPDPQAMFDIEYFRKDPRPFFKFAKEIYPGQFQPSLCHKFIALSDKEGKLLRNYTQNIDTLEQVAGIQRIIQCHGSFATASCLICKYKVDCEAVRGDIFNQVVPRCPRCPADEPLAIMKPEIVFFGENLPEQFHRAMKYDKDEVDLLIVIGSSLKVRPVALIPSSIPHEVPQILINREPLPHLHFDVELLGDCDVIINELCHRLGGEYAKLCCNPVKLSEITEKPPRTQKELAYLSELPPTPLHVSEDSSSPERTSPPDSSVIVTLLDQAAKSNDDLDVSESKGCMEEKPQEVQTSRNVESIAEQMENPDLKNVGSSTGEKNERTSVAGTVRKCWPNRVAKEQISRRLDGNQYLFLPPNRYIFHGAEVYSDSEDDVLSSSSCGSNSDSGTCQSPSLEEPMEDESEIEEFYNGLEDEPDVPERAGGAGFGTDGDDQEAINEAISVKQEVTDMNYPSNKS

SIRT1 [3] = target: T2, SIRT1; assay: Circular dichroic analysis of SIRT1 secondary structure with ligand; details: for shape of the CD spectrum of SIRT1: addition of ligand; for α-helical content of SIRT1: with ligand, 23% without ligand
SIRT1 [4] = target: T2, SIRT1; assay: 1,8-ANS displacement assay, SIRT1; assay type: binding; details: for Ki, SIRT1: displacement of 1,8-ANS
SIRT1 [5] = target: T2, SIRT1; assay: HPLC-MS/MS SIRT1 deacetylation assay with acetylated peptide substrates; assay type: biochemical; details: for activation of SIRT1 towards mutant p53 peptide (p53-W): 250 nM 18:1, 10 μM resveratrol, 1 μM SRT1720; for allosteric activation of SIRT1 towards wild-type p53 peptide: p53 peptide lacking hydrophobic residue at +1 or +6
Procedure, shortened: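 Recombinant SIRT1 (1 μM, E. coli-expressed) incubated with acetylated peptide (0–250 μM) plus fatty acid in 25 mM Tris, pH 8.0, 50 mM NaCl, 1 mM DTT, 1 mM NAD+ for 60 min at 37°C. Deacetylation quantified by HPLC-MS/MS with positive-mode electrospray. Km, Vmax and kcat obtained from Lineweaver-Burk plots.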

PLIN5 = target: T3, PLIN5 (Mus musculus, UniProt Q8BVZ1); assay: 1,8-ANS displacement assay, PLIN5; assay type: binding, murine
T3 sequence (Q8BVZ1 1-463): T1 sequence (Q8BVZ1 1-463)
Procedure, shortened: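 Untagged recombinant PLIN5 (His-MBP tag removed by TEV protease) at 1 μM with 500 nM 1,8-ANS in 50 mM sodium phosphate, pH 7.5, 25°C. Competitor lipids added in increasing amounts, each mixed 60 s before reading fluorescence. I50 taken from the normalized displacement curve. Ki = I50/(1+[L]/KD), using the ANS KD from a Scatchard analysis of a protein titration.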

PLIN5-pM (S155E) = target: T4, PLIN5-pM (S155E) (Mus musculus, UniProt Q8BVZ1, S155E); assay: Tryptophan fluorescence quenching binding assay, PLIN5-pM; design: species or system murine; details: for increase in binding affinity of PLIN5-pM: PLIN5-pM vs comparator
T4 sequence (Q8BVZ1 1-463 S155E): T1 sequence (Q8BVZ1 1-463) with S155E

PGC-1α activity, MEFs = assay: PGC-1α luciferase reporter assay in MEFs; assay type: cell-based, mouse; details: for PGC-1α activity with cAMP, individual fatty acid loading: vs non-loaded or 18:0/16:0 loaded cells; for activation of PGC-1α in Sirt1 knockout cells rescued with GFP tagged human Sirt1: Sirt1 knockout MEFs + human Sirt1
PLIN5-pM = target: T5, PLIN5-pM (Mus musculus, UniProt Q8BVZ1, S155E); assay: Circular dichroic analysis of PLIN5-pM with ligand; design: species or system murine; details: addition of ligand
T5 sequence (Q8BVZ1 1-463 S155E): T1 sequence (Q8BVZ1 1-463) with S155E
Procedure, shortened: (§1)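 Far-UV CD spectra of the PLIN5 phospho-mutants in 10 mM NaH2PO4, pH 7.5, with 10 mM NaCl, with and without ligand. Run at 25°C in a 1 mm path cuvette. Ligand incubated 2–5 min before each scan. Each spectrum is the average of ten scans, repeated in triplicate.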

[6] = system: PGC-1α activity, mouse L-cells; assay: PGC-1α luciferase reporter assay in L-cells; assay type: cell-based; details: Plin5 knockout L-cells
[7] = system: cellular cAMP levels, MEF cells; assay: cAMP-Glo Assay in MEF cells; assay type: cell-based, mouse; details: 6 hrs 500 μM 18:1, no Iso/IBMX
Procedure, shortened: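 MEFs in DMEM/10% FBS given 2% fatty-acid-free BSA or 500 μM 18:1–BSA complex for 6 or 16 h. Then washed and switched to serum-free DMEM with DMSO or 20 μM isoproterenol/500 μM IBMX for 20 min. cAMP-Glo steps at room temperature: lysis 15 min, detection solution 20 min, Kinase-Glo 10 min. n=12–16.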

PLIN5-pD = target: T6, PLIN5-pD (Mus musculus, UniProt Q8BVZ1, S155A); assay: Circular dichroic analysis of PLIN5-pD with ligand; design: species or system murine; details: addition of ligand
T6 sequence (Q8BVZ1 1-463 S155A): T1 sequence (Q8BVZ1 1-463) with S155A
Procedure, shortened: as §1

[8] = system: PGC-1α activity, primary hepatocytes; assay: PGC-1α luciferase reporter assay in primary hepatocytes; assay type: cell-based, mouse; details: hepatocytes preloaded with fatty acid
[9] = acetylated PGC-1α peptide substrate
[10] = acetylated FOXO3a peptide substrate
[11] = fixed amounts of PGC-1α, FOXO3a and H3 peptides, 150 or 600 nM 18:1

binding curve, PLIN5 [1]: Saturable binding curves
Kd, SIRT1 (SIRT1 [2]): No fatty acid binding was observed
shape of the CD spectrum of SIRT1 (SIRT1 [3]): did not alter
Ki, SIRT1 (SIRT1 [4]): not observed
stimulation of SIRT1 deacetylase activity (SIRT1 [5]; [9]): unable to stimulate
Compound: CCCCCCCCCCCCCCCC(=O)O [16:0, palmitic acid]

Kd [1]: 82 ± 12 nM
binding curve, PLIN5 [1]: Saturable binding curves
Ki (PLIN5): 9900 ± 70 nM
Kd (SIRT1 [2]): 100 ± 3 nM
Kd (PLIN5-pM (S155E)): 23 ± 3 nM
increase in binding affinity of PLIN5-pM (PLIN5-pM (S155E)): 3.4 fold
PGC-1α activity with cAMP, individual fatty acid loading (PGC-1α activity, MEFs): synergized with cAMP
α-helical content of SIRT1 (SIRT1 [3]): 25.9%
Ki (SIRT1 [4]): 12500 ± 60 nM
Km of SIRT1 towards the PGC-1α peptide (SIRT1 [5]; [9]): lowering
SIRT1 catalytic efficiency (Kcat/Km) towards the PGC-1α peptide (SIRT1 [5]; [9]): increase
Compound: CCCCCC/C=C\CCCCCCCC(=O)O [16:1, palmitoleic acid]

binding curve, PLIN5 [1]: Saturable binding curves
Ki (PLIN5): 17700 ± 40 nM
Kd, SIRT1 (SIRT1 [2]): No fatty acid binding was observed
shape of the CD spectrum of SIRT1 (SIRT1 [3]): did not alter
Ki, SIRT1 (SIRT1 [4]): not observed
stimulation of SIRT1 deacetylase activity (SIRT1 [5]; [9]): unable to stimulate
Compound: CCCCCCCCCCCCCCCCCC(=O)O [18:0, stearic acid]

Compound: CCCCCCCC/C=C\CCCCCCCC(=O)O [18:1, oleic acid]
shape of the CD spectrum of PLIN5-pM (PLIN5-pM): robustly altered
regulation of PGC-1α activity in L-Cells lacking Plin5 [6]: PLIN5 was required
Kd [1]: 89 ± 2 nM
binding curve, PLIN5 [1]: Saturable binding curves
Ki (PLIN5): 4000 ± 130 nM
Kd (SIRT1 [2]): 81 ± 9 nM
cellular cAMP levels, acute exposure [7]: increased
Kd (PLIN5-pM (S155E)): 36 ± 8 nM
increase in binding affinity of PLIN5-pM (PLIN5-pM (S155E)): 2.4 fold
basal PGC-1α activity, acute exposure (PGC-1α activity, MEFs; 6 hrs, 500 μM 18:1): increased
requirement of PKA-stimulated lipolysis for activation of PGC-1α (PGC-1α activity, MEFs; PKA or ATGL inhibitors): required
regulation of PGC-1α activity in MEFs lacking Sirt1 (PGC-1α activity, MEFs; Sirt1 knockout MEFs): SIRT1 was required
activation of PGC-1α in Sirt1 knockout cells rescued with GFP tagged human Sirt1 (PGC-1α activity, MEFs): restored
PGC-1α activity upon stimulation of β-adrenergic signaling (PGC-1α activity, MEFs; acute and overnight loading vs non-loaded cells, isoproterenol/IBMX): enhanced
PGC-1α activity with cAMP, individual fatty acid loading (PGC-1α activity, MEFs): synergized with cAMP
α-helical content of SIRT1 (SIRT1 [3]): 28.6%
CD spectrum changes of PLIN5-pD (PLIN5-pD): more subtle changes
Ki (SIRT1 [4]): 5600 ± 120 nM
effect on Km and catalytic efficiency on co-addition with resveratrol (SIRT1 [5]; PGC-1α peptide, co-addition of 18:1 and resveratrol vs single compound): not additive
Km of SIRT1 towards the FOXO3a peptide (SIRT1 [5]; [10]): reduced
SIRT1 catalytic efficiency towards the FOXO3a peptide (SIRT1 [5]; [10]): increased
Km of SIRT1 towards the PGC-1α peptide (SIRT1 [5]; [9]): lowering
SIRT1 catalytic efficiency (Kcat/Km) towards the PGC-1α peptide (SIRT1 [5]; [9]): increase
enzyme velocity (SIRT1 [5]; [9]): without a significant change
deacetylase activity towards FOXO3a and PGC-1α peptides, competition assay (SIRT1 [5]; [11]): increased
deacetylase activity towards H3, competition assay (SIRT1 [5]; [11]): decreased
activation of SIRT1 towards mutant p53 peptide (p53-W) (SIRT1 [5]): activated
allosteric activation of SIRT1 towards wild-type p53 peptide (SIRT1 [5]): did not respond
PGC-1α activity response to cAMP and protein overexpression [8]: further enhanced

binding curve, PLIN5 [1]: Saturable binding curves
Compound: CCCCC/C=C\C/C=C\C/C=C\C/C=C\CCCC(=O)O [20:4, arachidonic acid]

Compound: CN(C)C(=O)Nc1cccc(-c2ccc(N(C)C)cc2)c1 [ATGLstatin, reference compound]
effects of β-adrenergic stimulation on PGC-1α activity in 18:1 loaded cells (PGC-1α activity, MEFs; 30 μM ATGL inhibitor): blocked

activation of SIRT1 towards mutant p53 peptide (p53-W) (SIRT1 [5]): activated
allosteric activation of SIRT1 towards wild-type p53 peptide (SIRT1 [5]): did not respond
Compound: O=C(Nc1ccccc1-c1cn2c(CN3CCNCC3)csc2n1)c1cnc2ccccc2n1 [SRT1720, reference compound]

activation of SIRT1 towards mutant p53 peptide (p53-W) (SIRT1 [5]): activated
allosteric activation of SIRT1 towards wild-type p53 peptide (SIRT1 [5]): did not respond
Compound: Oc1ccc(/C=C/c2cc(O)cc(O)c2)cc1 [resveratrol, reference compound]
activation of PGC-1α in Sirt1 knockout cells rescued with GFP tagged human Sirt1 (PGC-1α activity, MEFs): restored
regulation of PGC-1α in Sirt1 knockout cells rescued with Sirt1-E230K mutant (PGC-1α activity, MEFs; Sirt1 knockout MEFs + human Sirt1 E230K): did not restore
